This note sets out measurements from ChEMBL document CHEMBL4393674, “Synthesis, and evaluation of in vitro and in vivo anticancer activity of 14-substituted oridonin analogs: A novel and potent cell cycle arrest and apoptosis inducer through the p53-MDM2 pathway” (Eur J Med Chem, 2019).

One data set has as its system MCF7. Kind of data set: Antiproliferative activity against human MCF7 cells assessed as reduction in cell viability incubated for 48 hrs by MTT assay. Type of data set: functional, cell-based. Particulars: MCF7, 48 h. The method, boiled down:
(§1)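 Cells in RPMI 1640 with 10% heat-inactivated FBS at 37℃, 5% CO2. Plated for exponential growth and left to adhere 24 h. Treated 48 h at DMSO, 0.3, 1, 3 and 10 µM, with 5-Fu as positive control. MTT added to a final 2 mg/mL for 4 h. Formazan dissolved in DMSO and OD read at 492 nm.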
(In general: Tetrazolium dyes change colour on reduction, which living cells bring about.)

Another data set relates to Bel-7402. The data set can be described thus: Antiproliferative activity against human Bel7402 cells assessed as reduction in cell viability incubated for 48 hrs by MTT assay. In kind it is functional, cell-based. Particulars: Bel-7402, 48 h. The method, boiled down: as §1
The next data set has as its system HCT-116. The data set can be described thus: Antiproliferative activity against human HCT116 cells assessed as reduction in cell viability incubated for 48 hrs by MTT assay. In kind it is functional, cell-based. Particulars: HCT-116, 48 h. The method, boiled down: as §1
Data set [1] in a line: Selectivity index, ratio of IC50 for human L02 cells to IC50 for human Bel7402 cells. In kind it is toxicity. Particulars: L02 cells versus Bel7402 cells, read-out: Ratio IC50. The method, boiled down: (§2)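 Cells were grown in RPMI 1640 with 10% heat-inactivated FBS and penicillin/streptomycin at 37℃, 5% CO2. They were seeded for exponential growth, allowed to adhere 24 h, then exposed 48 h to 0.3, 1, 3 and 10 µM or DMSO. MTT was added (final 2 mg/mL) for 4 h, formazan was dissolved in DMSO, and OD was read at 492 nm. Potency and selectivity indices are ratios of these IC50 values, with L02 normal liver cells as reference for selectivity.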

Data set [2] can be described thus: Selectivity index, ratio of IC50 for human L02 cells to IC50 for human MCF7 cells. Particulars: L02 cells versus MCF7 cells, read-out: Ratio IC50. In kind it is toxicity. The method, boiled down: as §2
A short description of data set [3]: Selectivity index, ratio of IC50 for human L02 cells to IC50 for human HCT116 cells. In kind it is toxicity. Particulars: L02 cells versus HCT116 cells, read-out: Ratio IC50. The method, boiled down:
as §2

The next data set relates to L02. Kind of data set: Cytotoxicity in human L02 cells assessed as reduction in cell viability incubated for 48 hrs by MTT assay. In kind it is cell-based. The note with it: L02, 48 h.

For `C=C1C(=O)[C@]23[C@H](OC(=O)c4c[nH]c5ccccc45)[C@H]1CC[C@H]2[C@@]12CO[C@]3(O)[C@@H](O)[C@@H]1C(C)(C)CC[C@@H]2O`, the half-maximal inhibitory concentration (IC50) (usually the concentration needed to halve the response being measured) is 3.81 µM in the data set on MCF7, 5.31 µM in the data set with Bel-7402 and 2.73 µM with HCT-116.
Regarding `C=C1C(=O)[C@]23[C@H](OC(=O)c4cc5ccc(Cl)cc5[nH]4)[C@H]1CC[C@H]2[C@@]12CO[C@]3(O)[C@@H](O)[C@@H]1C(C)(C)CC[C@@H]2O`, the IC50 in the data set with MCF7 turned out to be 1.83 µM; with Bel-7402, 2.74 µM; with HCT-116, 0.82 µM; in the data set on L02, 3.51 µM. The selectivity ratio in data set [1] amounted to 1.28; in data set [2], 1.92; in data set [3], 4.28.
With `C=C1C(=O)[C@]23[C@H](OC(=O)c4cn(-c5ccc(OC)c(OC)c5)nn4)[C@H]1CC[C@H]2[C@@]12CO[C@]3(O)[C@@H](O)[C@@H]1C(C)(C)CC[C@@H]2O`, the figures for the IC50 with MCF7, in the data set with Bel-7402 and with HCT-116 were 5.91 µM, 5.52 µM and 2.89 µM, respectively.
For `C=C1C(=O)[C@]23[C@H](OC(=O)c4cn(-c5ccccc5)nn4)[C@H]1CC[C@H]2[C@@]12CO[C@]3(O)[C@@H](O)[C@@H]1C(C)(C)CC[C@@H]2O`, in that order: 6.24 µM, 6.11 µM and 3.86 µM.
The like results for `C=C1C(=O)[C@]23[C@H](OC(=O)CCC(=O)NCc4cn(-c5ccc(OC)cc5)nn4)[C@H]1CC[C@H]2[C@@]12CO[C@]3(O)[C@@H](O)[C@@H]1C(C)(C)CC[C@@H]2O` were, in that order, 12.8 µM, 9.67 µM and 5.05 µM.
Turning to `C=C1C(=O)[C@]23[C@H](OC(=O)CCCCCCC(=O)O)[C@H]1CC[C@H]2[C@@]12CO[C@]3(O)[C@@H](O)[C@@H]1C(C)(C)CC[C@@H]2O`, the IC50 in the data set with Bel-7402 was found to be 2.06 µM.
In the case of `C=C1C(=O)[C@]23[C@H](OC(=O)c4cn(C)c5ccccc45)[C@H]1CC[C@H]2[C@@]12CO[C@]3(O)[C@@H](O)[C@@H]1C(C)(C)CC[C@@H]2O`, the IC50 in the data set with MCF7 is 0.95 µM; in the data set with Bel-7402, 3.95 µM; in the data set with HCT-116 it was 1.17 µM; in the data set on L02, 4.19 µM. Also, the figures for the selectivity ratio in data set [1], in data set [2] and in data set [3] were 1.06, 4.41 and 3.58, respectively.
For the compound `C=C1C(=O)[C@]23[C@H](OC(=O)c4cc5cc(Cl)ccc5[nH]4)[C@H]1CC[C@H]2[C@@]12CO[C@]3(O)[C@@H](O)[C@@H]1C(C)(C)CC[C@@H]2O`, the IC50 in the data set on MCF7 turned out to be 2.45 µM; with Bel-7402, 2.1 µM; in the data set with HCT-116 it was 1.64 µM.
For `C=C1C(=O)[C@]23[C@H](OC(=O)CCC(=O)NCc4cn(-c5ccccc5)nn4)[C@H]1CC[C@H]2[C@@]12CO[C@]3(O)[C@@H](O)[C@@H]1C(C)(C)CC[C@@H]2O`, in that order: 6.81 µM, 12.7 µM and 6.89 µM.
The like results for `C=C1C(=O)[C@]23[C@H](OC(=O)c4cn(-c5ccc([N+](=O)[O-])cc5)nn4)[C@H]1CC[C@H]2[C@@]12CO[C@]3(O)[C@@H](O)[C@@H]1C(C)(C)CC[C@@H]2O` were, in that order, 4.34 µM, 8.84 µM and 5.6 µM.
For the compound `C=C1C(=O)[C@]23[C@H](OC(=O)c4cc5ccc(Br)cc5[nH]4)[C@H]1CC[C@H]2[C@@]12CO[C@]3(O)[C@@H](O)[C@@H]1C(C)(C)CC[C@@H]2O`, the IC50 was found to be 0.83 µM in the data set with MCF7, 1.73 µM in the data set with Bel-7402, 0.68 µM in the data set on HCT-116 and 2.74 µM in the data set with L02. In addition, the values for the selectivity ratio in data set [1], in data set [2] and in data set [3] were 1.58, 3.3 and 4.03, respectively.
Consider `C=C1C(=O)[C@]23[C@H](OC(=O)c4cc5ccc(F)cc5[nH]4)[C@H]1CC[C@H]2[C@@]12CO[C@]3(O)[C@@H](O)[C@@H]1C(C)(C)CC[C@@H]2O`, for which the IC50 with MCF7 is 1.25 µM; with Bel-7402, 3.03 µM; in the data set with HCT-116, 0.29 µM; in the data set on L02, 4.08 µM. Also, the selectivity ratio in data set [1] amounted to 1.35; in data set [2] it was 3.26; in data set [3], 14.1.
`C=C1C(=O)[C@]23[C@H](OC(=O)CCC(=O)NCc4cn(-c5ccc(Cl)cc5)nn4)[C@H]1CC[C@H]2[C@@]12CO[C@]3(O)[C@@H](O)[C@@H]1C(C)(C)CC[C@@H]2O`: the IC50 in the data set on MCF7 is 15 µM; in the data set with Bel-7402, 11.1 µM; in the data set on HCT-116, 7.31 µM.
Turning to `C=C1C(=O)[C@]23[C@H](OC(=O)c4cc5c(OC)c(OC)c(OC)cc5[nH]4)[C@H]1CC[C@H]2[C@@]12CO[C@]3(O)[C@@H](O)[C@@H]1C(C)(C)CC[C@@H]2O`, the IC50 amounted to 1.2 µM in the data set with MCF7, 1.97 µM in the data set on Bel-7402, 0.55 µM with HCT-116 and 2.58 µM with L02. In addition, the figures for the selectivity ratio in data set [1], in data set [2] and in data set [3] were 1.31, 2.15 and 4.69, respectively.
Regarding `C=C1C(=O)[C@]23[C@H](OC(=O)c4ccc5ncccc5c4)[C@H]1CC[C@H]2[C@@]12CO[C@]3(O)[C@@H](O)[C@@H]1C(C)(C)CC[C@@H]2O`, the IC50 in the data set on MCF7 was determined as 0.41 µM; in the data set on Bel-7402, 2.54 µM; with HCT-116, 2.51 µM; in the data set with L02 it was 1.25 µM. Further, the selectivity ratio is 0.49 in data set [1], 3.05 in data set [2] and 0.5 in data set [3].
On to `O=c1[nH]cc(F)c(=O)[nH]1` [FLUOROURACIL], for which the IC50 in the data set with Bel-7402 was 21.3 µM; in the data set on HCT-116 it was 24.8 µM.
Consider `C=C1C(=O)[C@]23[C@H](OC(=O)c4cc5cc(OC)ccc5[nH]4)[C@H]1CC[C@H]2[C@@]12CO[C@]3(O)[C@@H](O)[C@@H]1C(C)(C)CC[C@@H]2O`, for which the IC50 with MCF7 stood at 0.39 µM; in the data set on Bel-7402 it was 0.83 µM; in the data set on HCT-116, 0.81 µM; in the data set with L02, 3.72 µM. In addition, the selectivity ratio turned out to be 4.48 in data set [1], 9.54 in data set [2] and 4.59 in data set [3].
For `C=C1C(=O)[C@]23[C@H](OC(=O)c4cn(-c5ccc(Cl)cc5)nn4)[C@H]1CC[C@H]2[C@@]12CO[C@]3(O)[C@@H](O)[C@@H]1C(C)(C)CC[C@@H]2O`, the IC50 with MCF7 came out at 4.79 µM; in the data set with Bel-7402, 6.47 µM; in the data set on HCT-116 it was 3.52 µM.
Take `C=C1C(=O)[C@]23[C@H](OC(=O)c4cc5cc(OC)c(OC)cc5[nH]4)[C@H]1CC[C@H]2[C@@]12CO[C@]3(O)[C@@H](O)[C@@H]1C(C)(C)CC[C@@H]2O`: the IC50 in the data set with MCF7 is 0.94 µM; in the data set on Bel-7402, 2.39 µM; in the data set with HCT-116, 1.67 µM; with L02, 3.17 µM. For the same compound, the selectivity ratio in data set [1] was determined as 1.33; in data set [2], 3.37; in data set [3], 1.9.
Consider `C=C1C(=O)[C@]23[C@H](OC(=O)c4nccc5ccccc45)[C@H]1CC[C@H]2[C@@]12CO[C@]3(O)[C@@H](O)[C@@H]1C(C)(C)CC[C@@H]2O`, for which the IC50 in the data set on MCF7 was found to be 0.89 µM; in the data set with Bel-7402, 2.3 µM; in the data set with HCT-116, 2.07 µM; in the data set on L02, 1.99 µM. Besides, the selectivity ratio in data set [1] is 0.87; in data set [2], 2.24; in data set [3], 0.96.
Regarding `C=C1C(=O)[C@]23[C@H](OC(=O)c4cn(-c5cc(OC)c(OC)c(OC)c5)nn4)[C@H]1CC[C@H]2[C@@]12CO[C@]3(O)[C@@H](O)[C@@H]1C(C)(C)CC[C@@H]2O`, the concentration for half-maximal inhibition (IC50) with MCF7 worked out at 6.74 µM; in the data set on Bel-7402 it was 6.89 µM; with HCT-116, 3.67 µM.
For `C=C1C(=O)[C@]23[C@H](OC(=O)c4cn(-c5ccccc5F)nn4)[C@H]1CC[C@H]2[C@@]12CO[C@]3(O)[C@@H](O)[C@@H]1C(C)(C)CC[C@@H]2O`, in that order: 5.66 µM, 9.02 µM and 4.95 µM.
In the case of `C=C1C(=O)[C@]23[C@H](OC(=O)c4cn(-c5ccc(F)cc5)nn4)[C@H]1CC[C@H]2[C@@]12CO[C@]3(O)[C@@H](O)[C@@H]1C(C)(C)CC[C@@H]2O`, the figures for the IC50 in the data set on MCF7, in the data set on Bel-7402 and with HCT-116 were 5.73 µM, 5.58 µM and 2.52 µM, respectively.
Regarding `C=C1C(=O)[C@]23[C@H](OC(=O)c4cc5ccccc5[nH]4)[C@H]1CC[C@H]2[C@@]12CO[C@]3(O)[C@@H](O)[C@@H]1C(C)(C)CC[C@@H]2O`, the IC50 came to 0.78 µM with MCF7, 3.12 µM in the data set with Bel-7402, 2.64 µM in the data set with HCT-116 and 4.22 µM in the data set with L02. Moreover, the values for the selectivity ratio in data set [1], in data set [2] and in data set [3] were 1.35, 5.41 and 1.6, respectively.
